{"source": "paper PMC9119696", "about": "(Nature chemical biology, 2021)", "key": {"Thiol reactivity assay": {"experiment": "Thiol reactivity assay", "type": "physicochemical", "conditions": "compared with 2; reactivity varied by an order of magnitude"}, "GST-Pin1": {"target": "GST-Pin1 (Homo sapiens, UniProt Q13526)", "sequence (Q13526 whole entry)": "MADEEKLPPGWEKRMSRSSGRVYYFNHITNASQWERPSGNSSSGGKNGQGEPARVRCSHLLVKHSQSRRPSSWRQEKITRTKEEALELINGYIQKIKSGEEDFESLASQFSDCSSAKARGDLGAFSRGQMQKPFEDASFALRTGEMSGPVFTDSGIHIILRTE", "experiment": "Chymotrypsin-coupled PPIase activity assay", "type": "biochemical", "conditions": "read-out: apparent Ki (PPIase assay); measured at 12 h", "outline": "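GST-Pin1 (50 nM) preincubated with test compound for 12 h at 4 °C in 35 mM HEPES pH 7.8, 0.2 mM DTT, 0.1 mg ml-1 BSA. Chymotrypsin (final 6 mg ml-1) was added just before starting, followed by Suc-Ala-pSer-Pro-Phe-pNA substrate.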"}, "Pin1": {"test_system": "Pin1", "experiment": "Live cell competition pulldown", "type": "cell-based", "outline": "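2.5 million cells per 10-cm plate, dosed next day with DMSO or test compound (5 h, or as indicated). Cells washed in cold PBS, scraped and lysed in HEPES pH 7.4/NP-40 buffer with TCEP. Lysate (500 µg) incubated with desthiobiotin probe (1 µM, 1 h, 4 °C), then streptavidin agarose (1.5 h, 4 °C). Pin1 pulldown detected by immunoblot.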"}, "[1]": {"experiment": "Hepatic microsome stability", "type": "in vitro ADME, mouse", "conditions": "1 μM, 1 mg ml^−1 microsomes, NADPH", "outline": "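Test compound (1 µM) incubated with hepatic microsomes (1 mg ml-1) in 100 mM KPi, pH 7.4. Reaction started by adding 1 mM NADPH.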"}, "[2]": {"experiment": "Acute toxicity model in mice", "type": "in vivo", "conditions": "daily 10, 20 or 40 mg kg^–1 IP for 2 weeks", "outline": "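Mice, 3 per arm, 14 days: vehicle; 10 mg kg-1 once daily; 20 mg kg-1 every other day; 40 mg kg-1 once daily; 40 mg kg-1 every other day. Given by IP injection in 5% N-methylpyrrolidone, 5% solutol, 20% DMSO. Adverse effects and weight recorded; postmortem examination.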"}, "Pin1 Cys113 [3]": {"test_system": "Pin1 Cys113", "experiment": "CITe-Id chemoproteomic cysteine profiling", "type": "cell-based", "conditions": "PATU-8988T cells, 100, 500, 1,000 nM, 5 h", "outline": "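Live PATU-8988T cells exposed to test compound at 100, 500 or 1,000 nM for 5 h, then lysed. Lysates co-incubated with the desthiobiotin-tagged probe (2 µM) for 18 h. Probe-labelled cysteines were identified and quantified proteome-wide for dose-dependent competition.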"}, "Pin1 Cys113 [4]": {"test_system": "Pin1 Cys113", "experiment": "rdTOP-ABPP chemoproteomic cysteine profiling", "type": "cell-based", "conditions": "MDA-MB-231 cells, 5 μM, 2 h", "outline": "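MDA-MB-231 cells at 70% confluence treated 2 h with DMSO or 5 µM compound in serum-free medium. Lysed by sonication in PBS/0.1% Triton X-100; spun 100,000g, 30 min. Proteome (2 mg ml-1) labelled with 100 µM iodoacetamide-alkyne, 1 h RT. Clicked 1 h to biotin-acid-N3 (CuSO4/TBTA/TCEP). LC-MS/MS with cysteine modification +322.23688 Da; light/heavy ratios quantified.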"}, "[5]": {"test_system": "IRAK1 Thr209 phosphorylation", "experiment": "IRAK1 Thr209 phosphorylation immunoblot", "type": "cell-based", "conditions": "HeLa, 24 h post-IR"}, "[6]": {"test_system": "germinal center (GC) B cells", "experiment": "In vivo germinal center B cell evaluation", "set-up": "species or system mice", "conditions": "IP 40 mg kg^−1 on days 7 and 9 after NP-OVA immunization, day 11", "outline": "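WT mice immunised with NP-OVA and killed on day 11. Lymph node cells Fc-blocked with anti-CD16/32 (2 µg ml-1, 5–10 min), then stained 20–40 min with B220, FAS and CD38 antibodies. Germinal centre B cells gated as live/single B220+ CD38lo FAShi by flow cytometry. Two-tailed Student's t test.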"}, "[7]": {"test_system": "275 human cancer cell lines", "experiment": "PRISM cancer cell viability screening", "type": "cell-based", "conditions": "5-day treatment, 275 cell lines", "outline": "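Pooled, 24-nucleotide-barcoded cancer cell lines (275 in total) exposed to test compound for 5 days. Eight-point curve in fourfold dilutions from a top concentration of 20 µM.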"}, "WT PATU-8988T cells": {"test_system": "WT PATU-8988T cells", "experiment": "2D growth over time viability", "type": "cell-based", "conditions": "1 μM, 6 and 8 days", "outline": "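PATU-8988T cells plated at 100 per well (other lines 500), with one plate per time point (days 0, 2, 4, 6, 8). Treated the day after plating with DMSO or compound and held at 37 °C, 5% CO2. Medium plus fresh compound replaced every 48 h. CellTiter-Glo luminescence read; day 0 read before treatment. Values divided by mean day 0 reading; n = 3 biological replicates.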"}, "PATU-8988T Pin1 KO cells": {"test_system": "PATU-8988T Pin1 KO cells", "experiment": "3D Matrigel dome antiproliferative assay", "type": "cell-based", "conditions": "1 μM, 9-day treatment", "outline": "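1,000 cells per Matrigel dome, one dome per well, left 15 min at 37 °C to solidify. Medium with test compound renewed every 3 days. After 9 days, 3D CellTiter-Glo was added and the plate shaken 1 h at room temperature before reading luminescence. n = 9 biological replicates per condition.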"}, "Mino B cells": {"test_system": "Mino B cells", "experiment": "RNA-seq differential expression", "type": "cell-based, human", "conditions": "1 μM, 6 h", "outline": "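Mino cells grown in RPMI 1640 with 15% FBS and 1% penicillin/streptomycin at 37 °C, 5% CO2 in a humidified incubator.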"}, "[8]": {"test_system": "transplanted neuroblastoma cells in zebrafish embryos", "experiment": "Zebrafish neuroblastoma allograft transplant model", "type": "in vivo", "conditions": "100 μM in fish water, 5 days", "outline": "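Neuroblastoma cells obtained by dicing 4-month-old Tg(dβh:MYCN;dβh:EGFP) fish in PBS and transplanted into embryos. Live fish imaged under identical conditions. Tumour burden quantified as the area of EGFP-fluorescent tumour mass.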"}, "[9]": {"test_system": "KPC mouse-derived pancreatic cancer cells in B6 mice", "experiment": "KPC orthotopic pancreatic cancer mouse model", "type": "in vivo", "conditions": "for survival: n = 8", "outline": "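Pancreatic cancer cells from a KPC mouse (Pdx1-Cre, lsl-KrasG12D/+, lsl-tp53R172H/+) transplanted orthotopically into the pancreatic tail of B6 mice. Daily IP dosing with vehicle or test compound at 20 or 40 mg kg-1 began one week later. Mice were euthanised when the largest control tumour reached 2 cm in length, and tumours were collected and measured.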"}}, "note": "Several values for one entry are separate records, joined by “and”; a condition that tells them apart may be missing. Identical values can stand only once.", "data": [{"compound": "CC(C)(C)CN(C(=O)CCl)C1CCS(=O)(=O)C1", "note": "(stereo not drawn) [Sulfopin]", "values": [{"measurement": "thiol reactivity", "setting": "Thiol reactivity assay", "value": "dramatically less reactive"}, {"measurement": "Ki", "setting": "GST-Pin1", "value": 211, "unit": "nM"}, {"measurement": "time to complete Pin1 engagement", "setting": "Pin1; 1-μM treatment, PATU-8988T cells", "value": "≤ 4", "unit": "h"}, {"measurement": "concentration fully engaging Pin1", "setting": "Pin1; HCT116 cells, 5 h", "value": 0.5, "unit": "µM"}, {"measurement": "concentration of maximal Pin1 engagement", "setting": "Pin1; PATU-8988T and HCT116 cells, 5 h", "value": "0.5 to 1", "unit": "µM"}, {"measurement": "concentration fully engaging Pin1", "setting": "Pin1; PATU-8988T cells, 5 h", "value": 1, "unit": "µM"}, {"measurement": "Pin1 engagement after 72 h", "setting": "Pin1; PATU-8988T or HCT116 cells, 72 h", "value": "> 50", "unit": "%"}, {"measurement": "half-life in mouse hepatic microsomes", "setting": "[1]", "value": 41, "unit": "min"}, {"measurement": "adverse effects, weight loss", "setting": "[2]", "value": "No adverse effects or weight loss were recorded"}, {"measurement": "cysteines with dose-dependent competition (of 162 labeled by Sulfopin-DTB)", "setting": "Pin1 Cys113 [3]", "value": "only Pin1 Cys113"}, {"measurement": "competition ratio R, Pin1 Cys113", "setting": "Pin1 Cys113 [4]", "value": 15}, {"measurement": "competition ratio R, all other identified cysteines", "setting": "Pin1 Cys113 [4]; 2,134 peptides", "value": "< 2.5"}, {"measurement": "concentration decreasing IRAK1 Thr209 phosphorylation", "setting": "[5]", "value": "≤ 100", "unit": "nM"}, {"measurement": "proportion of GC B cells compared to vehicle", "setting": "[6]", "value": 1.34, "unit": "fold"}, {"measurement": "antiproliferative activity (PRISM)", "setting": "[7]", "value": "limited to no antiproliferative activity"}, {"measurement": "number of cell lines with EC50 <3 μM", "setting": "[7]", "value": "nine"}, {"measurement": "effect on cellular viability", "setting": "WT PATU-8988T cells", "value": "significant effect on cellular viability after 6 and 8 days"}, {"measurement": "antiproliferative activity in 3D Matrigel domes", "setting": "PATU-8988T Pin1 KO cells", "value": "no effects observed"}, {"measurement": "number of genes significantly downregulated", "setting": "Mino B cells", "value": 206}, {"measurement": "eGFP-labeled tumor mass size", "setting": "[8]", "value": "decreased in size"}, {"measurement": "survival", "setting": "[9]; 20 mg kg^−1 daily", "value": 37.5, "unit": "days"}, {"measurement": "average tumor volume", "setting": "[9]; 40 mg kg^−1 daily IP, 27 days, n = 4", "value": "1,210.91 cm^3"}, {"measurement": "survival", "setting": "[9]; 40 mg kg^−1 daily", "value": 48.125, "unit": "days"}, {"measurement": "average increase in survival", "setting": "[9]; 40 mg kg^−1 versus control", "value": "18.125 days and 18 days"}]}]}
